SR-BI HDL uptake – inhibitors of mouse SR-BI mediated HDL lipid uptake; inhibition, % at 12.5 µM; Q61009; 0.96% of 320,000 active; ldlA[mSR-BI] CHO cells, DiI-HDL uptake fluorescence, 3 h;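 active means mean replicate inhibition of at least 70% and a set share of replicates each scoring 70 or more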
SR-BI uptake up – enhances SR-BI lipid uptake from DiI-HDL; CHO ldlA[mSR-BI] cells, DiI-HDL uptake fluorescence, 3 h; 100 = double the neutral-control signal; AID 504775; 0.096% of 320,000 active; activation, % at 12.5 µM;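 active means mean replicate activation of at least 60% and every replicate at or above 60%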
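material = CHO ldlA[mSR-BI] cells | medium = Ham's F12 with 0.5% BSA, HEPES 25 mM, pH 7.4 | reagent = fluorescent DiI-HDL, 10 µg/mL final | compound dosing = single-point compound dose | incubation = 3 h, 37 °C | measured by = bottom-read fluorescence, 550/595 nm | measure = HDL uptake via cellular fluorescence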
PKA-R2B activ – activators of human PKA-R2B complex | P22694+P31323 | PKA-R2B holoenzyme dissociation, Cy5-IP20 fluorescence polarization; R2B truncated from residue 108, S112A mutant; 0% DMSO only, 100% 113 µM cGMP | activation, % at 11.4 µM | 0.079% of 340,000 active;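 active means activation above a cutoff set at the mean over all compounds plus 3 SD, cut at about 18% in these data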;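 further: higher means more holoenzyme dissociation and a rise in polarization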
Vif imaging – HIV Vif inhibition; HEK293T cells, Vif self-association by quenched fluorescence, imaging, 24 h; inhibition, % at 7.49 µM; 0.35% of 340,000 active; AID 602346; in the data active means inhibition above about 50%, passing the limit was not always enough
PKA-R1A activ – activates the PKA-R1A holoenzyme complex; PKA-R1A dissociation, Cy5-IP20 fluorescence polarization; scaled: DMSO 0%, 113 µM cGMP 100%; P00514+P68181; 0.083% of 340,000 active; activation, % at 11.4 µM;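 active means percent activation above the mean of all tested compounds plus 3 SD, cut at about 19% in these data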;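 further: higher means more PKAc released from R1A so a rise in polarization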
R1A FP artifact – counter-screen for PKA-R1A activators: fluorescence polarization artifacts; shares compounds with PKA-R1A activ; Cy5-IP20 peptide alone, fluorescence polarization artifact counterscreen; activation, % at 11.4 µM; 7% of 280 active; AID 504799;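 active means mean activation over triplicate runs exceeds the adjusted cutoff derived for the parent primary screen, cut at about 19% in these data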;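 further: no PKA protein present so any polarization rise reflects compound interference; higher means stronger polarization artifact and likely false positive in parent screen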
PKA-R1A confirm – PKA-R1A complex activation, confirmation | activation, % at 11.4 µM | Cy5-IP20 fluorescence polarization, PKA-R1A holoenzyme dissociation | 9% of 280 active | shares compounds with PKA-R1A activ | AID 504800;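 active means mean activation over replicate wells exceeds the adjusted hit threshold taken from the earlier primary screen, cut at about 20% in these data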
Target sequence (P00514 whole entry, looked up): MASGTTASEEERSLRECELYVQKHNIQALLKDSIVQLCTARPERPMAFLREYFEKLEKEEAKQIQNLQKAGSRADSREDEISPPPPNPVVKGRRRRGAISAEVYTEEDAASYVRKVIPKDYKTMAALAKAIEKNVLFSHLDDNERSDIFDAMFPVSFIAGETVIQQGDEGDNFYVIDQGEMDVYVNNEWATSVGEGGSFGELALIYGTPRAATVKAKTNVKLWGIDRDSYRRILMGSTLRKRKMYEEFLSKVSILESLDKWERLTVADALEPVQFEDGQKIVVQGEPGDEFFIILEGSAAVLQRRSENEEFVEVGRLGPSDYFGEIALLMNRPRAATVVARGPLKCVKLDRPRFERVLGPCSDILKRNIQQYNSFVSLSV
Large screens that a line does not name were inactive (follow-up assays come after a bar, where shown). Sampled rows, rich in hits. Any-hit rate of the full collection: about 1.4%.

O=C(N/N=C/c1ccco1)c1cc(-c2ccccc2)nc2ccccc12	none
COc1ccc(CNC(=O)C(=O)c2cn(CC(=O)N3CCOCC3)c3ccccc23)cc1	none
N#C/C(=C\c1cn(Cc2ccccc2)c2ccccc12)C(=O)NCc1ccco1	none
CC(=O)Oc1ccc(CN2C(=O)C(CCc3ccccc3)ON=C2c2cnccn2)cc1 (centres undefined)	none (no result: SR-BI HDL uptake, SR-BI uptake up, PKA-R2B activ, PKA-R1A activ)
COc1ccc(C(=O)Nc2ccc(N3CCN(C)CC3)cc2)cc1	none
COC(=O)C1(C)Nc2ccccc2C(=O)N1c1ccccc1OC (centres undefined)	PKA-R1A activ 23 | R1A FP artifact inactive | PKA-R1A confirm inactive
O=C(O)c1ccc(-n2nc(C(F)(F)F)c3c2CCCC3)cc1	none
O=c1c(Cl)c(NCc2ccccc2Cl)cnn1C12CC3CC(CC(C3)C1)C2	PKA-R1A activ 19 | R1A FP artifact inactive | PKA-R1A confirm inactive
CCOC(=O)C1CCN(CC(C)(C)NS(=O)(=O)c2ccccc2)CC1	PKA-R1A activ 21 (no result: SR-BI HDL uptake, SR-BI uptake up) | R1A FP artifact inactive | PKA-R1A confirm inactive
COc1ccccc1CCNC(=O)C(=O)c1cn(CC(=O)N2CCOCC2)c2ccccc12	PKA-R1A activ 19 | R1A FP artifact inactive | PKA-R1A confirm inactive
O=C(Nc1cc(S(=O)(=O)Nc2ccc(Cl)cc2)ccc1O)c1ccc(S(=O)(=O)N2CCCCCC2)cc1	none
Cc1nc(-c2ccccc2)sc1C1(C)CC(c2ccc(OC(F)(F)F)cc2)=NO1 (centres undefined)	PKA-R1A activ 19 | R1A FP artifact inactive | PKA-R1A confirm inactive
Cc1ccc(-c2cc(C(=O)N3CCOCC3)no2)cc1	PKA-R1A activ 21 | R1A FP artifact inactive | PKA-R1A confirm inactive
CCN(CC(=O)Nc1ccccc1OC)C(=O)CSCc1ccc(C)cc1	PKA-R1A activ 22 | R1A FP artifact inactive | PKA-R1A confirm inactive
C/C(=N\NC(=O)c1ccoc1C)c1ccc(Cl)s1	PKA-R1A activ 20 | R1A FP artifact inactive | PKA-R1A confirm inactive
COc1ccc(C(=O)Nc2c3c(nn2-c2ccc(Cl)cc2)CS(=O)(=O)C3)cc1	PKA-R1A activ 20 | R1A FP artifact inactive | PKA-R1A confirm inactive
Cc1cc(C)cc(Cn2c3ccc(NC(=O)NCCc4cccs4)cc3c(=O)n2C)c1	none (no result: SR-BI HDL uptake, SR-BI uptake up, PKA-R2B activ, PKA-R1A activ)
NC(=O)C1CCN(C(=O)C(=O)c2cn(CC(=O)N3CCCC3)c3ccccc23)CC1	PKA-R1A activ 20 | R1A FP artifact inactive | PKA-R1A confirm inactive
CN(C)c1ccc(C(=O)NCCCSc2ccccc2)cc1	PKA-R1A activ 20 (no result: Vif imaging) | R1A FP artifact inactive | PKA-R1A confirm inactive
Cc1ccnc(SCc2cc(=O)c(OC(=O)c3cc([N+](=O)[O-])ccc3Cl)co2)n1	PKA-R1A activ 19 | R1A FP artifact inactive | PKA-R1A confirm inactive
Cc1noc(C)c1COc1ccc(C(=O)Nc2ccccc2)cc1	none
COc1ccc(C2C(C#N)=C(N)OC(C(C)(C)C)=C2C#N)cc1OC (centres undefined)	PKA-R1A activ 20 | R1A FP artifact inactive | PKA-R1A confirm inactive
COC(=O)[C@H](Cc1ccccc1)NC(=O)/C=C/[C@H]1O[C@@H](n2ccc(=O)[nH]c2=O)[C@H](O)[C@@H]1O	none (no result: SR-BI HDL uptake, SR-BI uptake up, PKA-R2B activ, PKA-R1A activ)
CCOc1ccccc1Nc1nc(N)nc(CSc2nncn2C)n1	PKA-R1A activ 21 (no result: Vif imaging) | R1A FP artifact inactive | PKA-R1A confirm inactive
CCC(=O)N1CCCC(C(=O)NCc2ccc(C(C)C)cc2)CC1 (centres undefined)	none (no result: SR-BI HDL uptake, SR-BI uptake up, PKA-R2B activ, PKA-R1A activ)
Cn1nc(NC(=O)C2CCC2C(=O)O)c2c(F)cccc21 (centres undefined)	none
COc1ccccc1-c1cc(C(=O)Nc2cccnc2)no1	PKA-R1A activ 19 | R1A FP artifact inactive | PKA-R1A confirm inactive
Cc1ccc(S(=O)(=O)NCCn2cnc([N+](=O)[O-])n2)cc1	PKA-R1A activ 21 | R1A FP artifact inactive | PKA-R1A confirm inactive
COc1ccc(/C=C2/S/C(=N/S(=O)(=O)Cc3ccccc3)NC2=O)cc1OC	PKA-R1A activ 23 (no result: SR-BI HDL uptake, SR-BI uptake up) | R1A FP artifact inactive | PKA-R1A confirm inactive
CSc1ncc(C(=O)O)c(C)n1	none
CCN(CC)S(=O)(=O)c1ccc(Cl)c(NC(=O)COC(=O)c2ccc([N+](=O)[O-])o2)c1	none
